The results in this text go back to ChEMBL document CHEMBL3407369, “Exploration of cyanine compounds as selective inhibitors of protein arginine methyltransferases: synthesis and biological evaluation” (J Med Chem, 2015).

Active and inactive are the calls of the source. The rule behind the calls is not given here.

Assay [1] has as its target T1, Protein arginine N-methyltransferase 1 (Homo sapiens, UniProt Q99873). The experiment in a line: Displacement of [3H]-SAM from recombinant His6-tagged PRMT1 (unknown origin) expressed in Escherichia coli BL21(DE3) at 10 uM incubated for 5 mins prior to H4(1 to 20)-BTN peptide addition measured after 8 mins by scintillation proximity assay. In short, it runs like this: (§1)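 His6-PRMT1 (0.02 µM) was purified from E. coli BL21(DE3) on Ni-NTA. It was preincubated 5 min with compound (10, 30 or 90 µM) and [3H]SAM (0.5 µM) in 50 mM HEPES pH 8.0, 1 mM EDTA, 50 mM NaCl, 0.5 mM DTT at ~25 °C. Biotinylated H4(1–20) peptide (1 µM) was added and the reaction run 8 min. It was quenched with isopropanol and read with streptavidin SPA beads. % inhibition was taken against water (full activity) and no-peptide blanks.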
In general terms: Loss of bound radioactivity is the signal in a displacement assay; it reports binding, not function.
Target sequence in this assay (Q99873 whole entry, looked up): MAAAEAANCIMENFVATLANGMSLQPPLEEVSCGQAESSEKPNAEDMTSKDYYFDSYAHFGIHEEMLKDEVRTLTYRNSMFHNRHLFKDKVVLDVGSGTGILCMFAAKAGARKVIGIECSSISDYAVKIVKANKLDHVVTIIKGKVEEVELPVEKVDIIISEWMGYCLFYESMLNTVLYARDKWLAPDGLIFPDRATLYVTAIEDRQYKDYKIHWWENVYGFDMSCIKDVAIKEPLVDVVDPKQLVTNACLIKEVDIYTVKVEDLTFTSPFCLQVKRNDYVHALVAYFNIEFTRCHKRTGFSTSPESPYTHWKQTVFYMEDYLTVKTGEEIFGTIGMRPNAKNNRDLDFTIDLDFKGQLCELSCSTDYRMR

Assay [2] addresses T1, Protein arginine N-methyltransferase 1. The experiment in a line: Displacement of [3H]-SAM from recombinant His6-tagged PRMT1 (unknown origin) expressed in Escherichia coli BL21(DE3) incubated for 5 mins prior to H4(1 to 20)-BTN peptide addition measured after 8 mins by scintillation proximity assay. In short, it runs like this:
(§2)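 Serial compound dilutions were tested in the same SPA format (His-tagged enzyme purified from E. coli BL21(DE3), 5 min preincubation, H4(1–20)-biotin substrate, 8 min reaction, ~25 °C, HEPES pH 8.0 buffer). [3H]SAM and peptide were set near their predetermined Km values for each enzyme. Remaining activity was fitted to a Hill-modified IC50 equation, giving IC50 and Hill coefficient.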
Target sequence in this assay (Q99873 whole entry): as the sequence (Q99873 whole entry, looked up) above

Assay [3] has the same target. The assay can be described thus: Displacement of [3H]-SAM from recombinant His6-tagged PRMT1 (unknown origin) expressed in Escherichia coli BL21(DE3) at 90 uM incubated for 5 mins prior to H4(1 to 20)-BTN peptide addition measured after 8 mins by scintillation proximity assay. The procedure, abridged:
as §1
Target sequence in this assay (Q99873 whole entry, looked up): as above

The target is the same in assay [4]. The assay can be described thus: Displacement of [3H]-SAM from recombinant His6-tagged PRMT1 (unknown origin) expressed in Escherichia coli BL21(DE3) at 30 uM incubated for 5 mins prior to H4(1 to 20)-BTN peptide addition measured after 8 mins by scintillation proximity assay. In short, it runs like this:
as §1
Target sequence in this assay (Q99873 whole entry, looked up): as above

Assay [5] has as its target T2, Histone-arginine methyltransferase CARM1 (Homo sapiens, UniProt Q86X55).
T2 sequence (Q86X55 whole entry): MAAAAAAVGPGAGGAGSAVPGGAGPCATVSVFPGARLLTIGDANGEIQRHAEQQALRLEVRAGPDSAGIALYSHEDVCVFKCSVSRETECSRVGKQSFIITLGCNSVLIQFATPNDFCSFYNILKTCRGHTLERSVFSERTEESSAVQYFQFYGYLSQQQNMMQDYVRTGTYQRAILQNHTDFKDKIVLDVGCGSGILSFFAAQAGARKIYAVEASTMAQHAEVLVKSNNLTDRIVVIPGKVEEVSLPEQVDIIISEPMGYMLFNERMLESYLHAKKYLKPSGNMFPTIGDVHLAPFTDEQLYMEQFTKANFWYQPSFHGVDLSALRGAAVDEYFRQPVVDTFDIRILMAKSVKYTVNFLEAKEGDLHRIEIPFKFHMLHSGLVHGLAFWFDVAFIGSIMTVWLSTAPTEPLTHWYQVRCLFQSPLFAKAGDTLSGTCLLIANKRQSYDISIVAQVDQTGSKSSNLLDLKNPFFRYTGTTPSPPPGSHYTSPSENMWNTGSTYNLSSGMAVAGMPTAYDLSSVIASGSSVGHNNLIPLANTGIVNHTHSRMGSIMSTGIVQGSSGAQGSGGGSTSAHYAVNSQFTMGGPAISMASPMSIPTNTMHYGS
The assay can be described thus: Displacement of [3H]-SAM from recombinant GST-tagged CARM1 (unknown origin) expressed in Escherichia coli BL21(DE3) incubated for 5 mins prior to H3.3 protein addition measured after 8 mins by P81 filter paper binding assay.

Assay [6] is filed under the species Homo sapiens. The assay can be described thus: Selectivity ratio of IC50 for recombinant His6-tagged PRMT5 (unknown origin) to IC50 for recombinant His6-tagged PRMT1 (unknown origin).
The species named for assay [7] is Homo sapiens. The experiment in a line: Selectivity ratio of IC50 for recombinant […] (unknown origin) to IC50 for recombinant His6-tagged PRMT1 (unknown origin).
Assay [8] deals with Protein arginine N-methyltransferase 5 (Homo sapiens, UniProt O14744). The experiment in a line: Displacement of [3H]-SAM from recombinant His6-tagged PRMT5 (unknown origin) expressed in Escherichia coli BL21(DE3) incubated for 5 mins prior to H4(1 to 20)-BTN peptide addition measured after 8 mins by scintillation proximity assay. The procedure, abridged:
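Recombinant His6-PRMT5 was purified on Ni-NTA after IPTG induction in E. coli BL21(DE3). [3H]SAM and H4(1–20)BTN were set near their predetermined Km. Serially diluted compound was preincubated 5 min before peptide addition, reacted 8 min, isopropanol-quenched, and read with streptavidin SPA beads. IC50 and nH came from a Hill fit.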

Assay [9] addresses Protein arginine N-methyltransferase 8 (Homo sapiens, UniProt Q9NR22). The assay can be described thus: Displacement of [3H]-SAM from recombinant His6-tagged PRMT8 (unknown origin) expressed in Escherichia coli BL21(DE3) incubated for 5 mins prior to H4(1 to 20)-BTN peptide addition measured after 8 mins by scintillation proximity assay. In short, it runs like this: as §2

Sequence of Protein arginine N-methyltransferase 5 (O14744 whole entry): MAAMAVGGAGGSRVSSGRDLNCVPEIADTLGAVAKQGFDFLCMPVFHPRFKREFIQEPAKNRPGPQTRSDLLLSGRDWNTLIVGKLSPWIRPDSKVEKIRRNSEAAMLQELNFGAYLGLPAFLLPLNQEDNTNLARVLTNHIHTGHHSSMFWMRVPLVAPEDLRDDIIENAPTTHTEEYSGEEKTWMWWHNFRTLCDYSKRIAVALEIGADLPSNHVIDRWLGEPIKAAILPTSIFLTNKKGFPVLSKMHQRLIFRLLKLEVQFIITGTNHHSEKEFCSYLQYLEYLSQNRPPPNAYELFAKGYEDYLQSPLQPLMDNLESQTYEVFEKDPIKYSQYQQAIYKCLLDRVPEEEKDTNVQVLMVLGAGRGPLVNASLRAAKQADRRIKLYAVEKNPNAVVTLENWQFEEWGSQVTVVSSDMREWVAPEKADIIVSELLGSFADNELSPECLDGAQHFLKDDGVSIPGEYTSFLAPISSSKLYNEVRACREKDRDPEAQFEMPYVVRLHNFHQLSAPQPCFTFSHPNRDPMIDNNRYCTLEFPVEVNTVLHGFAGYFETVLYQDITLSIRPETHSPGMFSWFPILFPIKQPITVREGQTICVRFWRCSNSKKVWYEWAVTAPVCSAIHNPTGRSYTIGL
Sequence of Protein arginine N-methyltransferase 8 (Q9NR22 whole entry): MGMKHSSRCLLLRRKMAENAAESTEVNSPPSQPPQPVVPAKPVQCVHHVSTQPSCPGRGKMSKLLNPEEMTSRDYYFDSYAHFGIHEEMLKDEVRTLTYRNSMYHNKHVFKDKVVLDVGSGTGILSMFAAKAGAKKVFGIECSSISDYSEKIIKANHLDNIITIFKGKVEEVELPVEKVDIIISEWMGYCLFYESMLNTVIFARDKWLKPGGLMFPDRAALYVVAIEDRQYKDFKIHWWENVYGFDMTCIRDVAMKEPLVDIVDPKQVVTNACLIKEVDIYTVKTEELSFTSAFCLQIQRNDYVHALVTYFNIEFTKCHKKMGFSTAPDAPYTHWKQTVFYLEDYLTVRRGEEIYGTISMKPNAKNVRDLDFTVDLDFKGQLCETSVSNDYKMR

As to `CCN1/C(=C/C=C/c2sc3ccccc3[n+]2CC)Sc2ccccc21`, the inhibition in assay [1] is 46%.
As for `CCN1/C(=C/C=C/C2=[N+](CC)c3ccc(Cl)cc3C2(C)C)C(C)(C)c2cc(Cl)ccc21`, in [1], the inhibition was found to be 7%.
Consider `C(/C=C/c1sc2ccccc2[n+]1CCCc1ccccc1)=C1/Sc2ccccc2N1CCCc1ccccc1`, for which, in assay [1], the inhibition turned out to be 76%.
On to `CCN1/C(=C/C=C/c2sc3cc(Br)ccc3[n+]2CC)Sc2cc(Br)ccc21`, for which the IC50 in assay [2] was determined as 6.43 µM. The inhibition in assay [1] came out at 88%.
On to `CCN1/C(=C/C=C/C2=[N+](CC)c3ccc(Br)cc3C2(C)C)C(C)(C)c2cc(Br)ccc21`, for which the inhibition in [1] came to 11%.
The same measure, in the same setting: for `CCCCN1/C(=C/C=C/c2sc3ccccc3[n+]2CCCC)Sc2ccccc21` the value was 79%.
Consider `CC1(C)C(/C=C/C=C2/N(CCCc3ccccc3)c3ccc(Br)cc3C2(C)C)=[N+](CCCc2ccccc2)c2ccc(Br)cc21`, for which the IC50 in assay [2] turned out to be 1.25 µM. Further, the inhibition in [1] is 101%.
Regarding `CC1(C)C(/C=C/C=C2/N(CCCc3ccccc3)c3ccc(Cl)cc3C2(C)C)=[N+](CCCc2ccccc2)c2ccc(Cl)cc21`, the IC50 in assay [2] came out at 1.15 µM. Besides, in assay [1], the inhibition is 100%.
As to `CCN1/C(=C/C=C/C2=[N+](CC)c3ccc4ccccc4c3C2(C)C)C(C)(C)c2c1ccc1ccccc21`, the inhibition in assay [1] was found to be 27%.
Take `CCCCN1/C(=C/C=C/C2=[N+](CCCC)c3ccc4ccccc4c3C2(C)C)C(C)(C)c2c1ccc1ccccc21`: in assay [1], the inhibition amounted to 91%.
Consider `CC[N+]1=C(/C=C/C=C2/N(C)c3ccccc3C2(C)C)C(C)(C)c2ccccc21`, for which the inhibition in assay [3] stood at 41%; in assay [4] it was 9%. The inhibition result in assay [1] was “inactive”.
On to `CC1(C)C(/C=C/C(Cl)=C/C=C2/N(CCCc3ccccc3)c3ccc4ccccc4c3C2(C)C)=[N+](CCCc2ccccc2)c2ccc3ccccc3c21`, for which the IC50 in assay [2] turned out to be 1.81 µM. The inhibition in [1] was found to be 96.3%.
`CCN1/C(=C/C=C(Cl)/C=C/C2=[N+](CC)c3ccc4ccccc4c3C2(C)C)C(C)(C)c2c1ccc1ccccc21`: the inhibition in assay [1] was 69%.
In the case of `CCCCN1/C(=C\C=C\C2=[N+](CCCC)c3ccc4ccccc4c3C2(C)C)C(C)(C)c2c1ccc1ccccc21`, in assay [2], the IC50 was 2.56 µM.
Consider `CCCCN1/C(=C/C=C/c2sc3cc(Br)ccc3[n+]2CCCC)Sc2cc(Br)ccc21`, for which the IC50 in [2] came out at 2.67 µM. Besides, the inhibition in assay [1] was determined as 93%.
As for `CCCCN1/C(=C/C(C)=C/c2sc3ccccc3[n+]2CCCC)Sc2ccccc21`, in [1], the inhibition came to 77%.
`CCCCN1/C(=C/C=C/C2=[N+](CCCC)c3ccc(Br)cc3C2(C)C)C(C)(C)c2cc(Br)ccc21`: the inhibition in assay [1] turned out to be 48%.
Regarding `CCN1/C(=C/C(C)=C/c2sc3c4ccccc4ccc3[n+]2CC)Sc2c1ccc1ccccc21`, the 50% inhibitory concentration (IC50) in [2] was found to be 2.37 µM. For the same compound, the inhibition in assay [1] was 92%.
With `CCN1/C(=C/C=C/c2sc3c4ccccc4ccc3[n+]2CC)Sc2c1ccc1ccccc21`, the inhibition in assay [1] turned out to be 40%.
For `CC1(C)C(/C=C/C=C2/N(CCCc3ccccc3)c3ccccc3C2(C)C)=[N+](CCCc2ccccc2)c2ccccc21`, the inhibition in [3] was 100%; in [1], 41%; in assay [4], 101%.
On to `CCCCN1/C(=C/C=C/c2sc3ccc(Br)cc3[n+]2CCCC)Sc2ccc(Br)cc21`, for which the IC50 amounted to 2.03 µM in [2], 7.23 µM in [5] and 8.36 µM in assay [8]. In addition, the inhibition in assay [1] was found to be 91%. The Ratio IC50 in the assay listed under Homo sapiens [6] and in the assay listed under Homo sapiens [7] was 3 each time.
Turning to `CCCCN1/C(=C/C=C/C2=[N+](CCCC)c3ccccc3C2(C)C)C(C)(C)c2ccccc21`, the results for the inhibition in [3] and in assay [4] were 91% and 48%, respectively. Also, in [1], the inhibition result was “inactive”.
For `CCCC[N+]1=C(/C=C/C=C2/N(C)c3ccccc3C2(C)C)C(C)(C)c2ccccc21`, in that order: 79%, 32% and 8%.
As to `CC1(C)C(/C=C/C=C2/N(CCCc3ccccc3)c3ccc4ccccc4c3C2(C)C)=[N+](CCCc2ccccc2)c2ccc3ccccc3c21`, the half-inhibitory concentration (IC50) stood at 0.61 µM in assay [2], 1.74 µM in assay [9] and 1.4 µM in assay [8]. The inhibition in assay [1] came to 100%.
Consider `CCCCN1/C(=C/C=C/c2sc3c4ccccc4ccc3[n+]2CCCC)Sc2c1ccc1ccccc21`, for which, in assay [2], the IC50 amounted to 4 µM. Further, the inhibition in assay [1] was determined as 99%.
For `CCCC[N+]1=C(C)C(C)(C)c2ccccc21`, the inhibition entry in [3], in [1] and in assay [4] was “inactive” throughout.
In the case of `CN1/C(=C/C=C/C2=[N+](CCC[N+](C)(C)C)c3ccc(S(=O)(=O)[O-])cc3C2(C)C)C(C)(C)c2ccccc21`, in assay [1], the inhibition entry is “inactive”.
On to `CN1/C(=C/C=C/C2=[N+](CCCc3ccccc3)c3ccccc3C2(C)C)C(C)(C)c2ccccc21`, for which the inhibition was 101% in assay [3], 35% in assay [1] and 96% in assay [4].
Take `CC1(C)C(/C=C/C=C/C=C2/N(CCCc3ccccc3)c3ccc4ccccc4c3C2(C)C)=[N+](CCCc2ccccc2)c2ccc3ccccc3c21`: in assay [2], the half-inhibitory concentration (IC50) turned out to be 5.76 µM. The inhibition in [1] is 70.2%.
`CC[N+]1=C(C)C(C)(C)c2ccccc21`: the inhibition entry in assay [3], in [1] and in assay [4] was “inactive” each time.
`CN1/C(=C/C=C/C2=[N+](CCCS(=O)(=O)[O-])c3ccccc3C2(C)C)C(C)(C)c2ccccc21`: the inhibition entry in [1] was “inactive”.
Regarding `CCN1/C(=C/C=C/C=C/C2=[N+](CC)c3ccc4ccccc4c3C2(C)C)C(C)(C)c2c1ccc1ccccc21`, the IC50 in assay [2] amounted to 3.39 µM. In addition, the inhibition in [1] worked out at 89%.
As for `CN1/C(=C/C=C/C2=[N+](CCC[N+](C)(C)C)c3ccccc3C2(C)C)C(C)(C)c2ccccc21`, the inhibition in [1] was found to be 2%.
Same read-out and setting: the same measure for `CCCCN1/C(=C/C=C/C2=[N+](CCCC)c3ccc(Cl)cc3C2(C)C)C(C)(C)c2cc(Cl)ccc21`: 34%.
Regarding `CCCCN1/C(=C/C(/C=C/c2ccccc2)=C/c2sc3ccccc3[n+]2CCCC)Sc2ccccc21`, the inhibition in [1] turned out to be 48%.
Take `CC1=[N+](CCCc2ccccc2)c2ccccc2C1(C)C`: the inhibition in [3] worked out at 80%. The inhibition result in assay [1] and in [4] was “inactive” in each case.
For the compound `CCCC[N+]1=C(/C=C/C=C2/N(C)c3ccccc3C2(C)C)C(C)(C)c2cc(Br)ccc21`, in assay [1], the inhibition worked out at 36%.
Take `CCCCN1/C(=C/C=C(Br)/C=C/C2=[N+](CCCC)c3ccc(Br)cc3C2(C)C)C(C)(C)c2cc(Br)ccc21`: the IC50 in assay [2] was found to be 3.38 µM; in assay [9], 84.9 µM; in assay [5] it was 21.5 µM; in assay [8], 35.4 µM. The inhibition in [1] was determined as 96%.
`CCN1/C(=C\C=C\C2=[N+](CC)c3ccccc3C2(C)C)C(C)(C)c2ccccc21`: the inhibition in assay [3] amounted to 60.6%; in [1] it was 4%; in assay [4], 42%.

What is called inhibition is the relative decrease from the control value, in per cent. As usually defined, the IC50 is the concentration at which inhibition is half-maximal.
